One assay is filed under the species Homo sapiens. Put plainly: Inhibitory concentration required to inhibit LPS-induced TNF-alpha production in ex vivo human whole blood assay. Type of assay: functional, organism-based. In a few lines:
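Fresh EDTA-anticoagulated whole blood from healthy volunteers was mixed with an equal volume of 20 ng/ml E. coli O111:B4 LPS plus graded compound concentrations diluted in saline and incubated for 4 h. TNF-α was quantified by a multiplexed flow-cytometric cytokine bead array against recombinant cytokine standards. IC50 was derived from dose-response.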

Assay [1] in a line: In vitro inhibitory concentration required to inhibit LPS-induced nitric oxide production in J774A.1 cells. Type of assay: functional, cell-based. The settings on record: Mus musculus, J774.A1. In a few lines:
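Murine J774A.1 macrophages were plated at ~10^5/ml and stimulated with 10 ng/ml LPS. Serially diluted compounds were added at the same time, with polymyxin B as reference, and cells were incubated for 16 h. Nitrite in the supernatant was measured by Griess reaction (15 min, room temperature, dark; A535) against a sodium nitrite standard curve. IC50 was taken from dose-response. Viability was checked in parallel by XTT.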

The test system of assay [2] is Lipopolysaccharide (LPS). The experiment in a line: Effective dose required for binding to lipopolysaccharide using Fluorescence Displacement Assay. In a few lines: (§1)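 BODIPY-TR-cadaverine displacement from LPS. Compounds from 5 mM DMSO stocks were serially diluted two-fold in 50 mM Tris pH 7.4 down to 0.596 nM final. An LPS/probe mixture was added and end-point fluorescence was read at 620 nm; probe de-quenching reports binding. ED50 was computed from displacement curves, with polymyxin B as the reference on every plate.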

Assay [3] deals with Lipopolysaccharide (LPS). The experiment in a line: Effective dose required for binding to lipopolysaccharide using Fluorescence Displacement Assay; Range is ~1-2 uM. In a few lines:
as §1

Assay [4] relates to Mus musculus. The experiment in a line: Protection of LPS-induced lethality in mice was determined after administration of 100 ug and activity expressed as dead/total (2/5). It is filed as functional.
Assay [5] has as its system Mus musculus. The experiment in a line: Protection of LPS-induced lethality in mice was determined after administration of 50 ug and activity expressed as dead/total (4/5). Type of assay: functional.
The subject of assay [6] is Mus musculus. Put plainly: Protection of LPS-induced lethality in mice was determined after administration of 0 ug and activity expressed as dead/total (5/5). Type of assay: functional.
Assay [7] concerns Mus musculus. Put plainly: Protection of LPS-induced lethality in mice was determined after administration of 500 ug and activity expressed as dead/total (4/5). Type of assay: functional.
Assay [8] relates to Mus musculus. The experiment in a line: Protection of LPS-induced lethality in mice was determined after administration of 200 ug and activity expressed as dead/total (1/5). Type of assay: functional.
Assay [9] has as its system Mus musculus. The experiment in a line: Protection of LPS-induced lethality in mice was determined after administration of 10 ug and activity expressed as dead/total (5/5). It is filed as functional.
In assay [10] the test system is Mus musculus. The experiment in a line: Protection of LPS-induced lethality in mice was determined after administration of 50 ug and activity expressed as dead/total (5/5). It is filed as functional.
The subject of assay [11] is Mus musculus. Put plainly: Protection of LPS-induced lethality in mice was determined after administration of 100 ug and activity expressed as dead/total (4/5). It is filed as functional.
The subject of assay [12] is Mus musculus. The experiment in a line: Protection of LPS-induced lethality in mice sensitized by D-galactosamine was determined after 200 ug administered ip at -6 hour and activity expressed as dead/total (1/5). It is filed as functional.
In assay [13] the test system is Mus musculus. Put plainly: Protection of LPS-induced lethality in mice was determined after administration of 100 ug and activity expressed as dead/total (0/5). It is filed as functional.
The subject of assay [14] is Mus musculus. The experiment in a line: Protection of LPS-induced lethality in mice sensitized by D-galactosamine was determined after 200 ug administered ip at -2 hour and activity expressed as dead/total (0/5). It is filed as functional.
Assay [15] deals with Lipopolysaccharide (LPS). The experiment in a line: Dissociation constant against lipopolysaccharide. In a few lines:
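Isothermal titration calorimetry at 37 °C in 50 mM Tris pH 7.4, ligand and LPS in the same buffer. E. coli O111:B4 LPS was titrated in 35 injections at 360 s intervals into the cell holding the acylhomospermine, with stirring at 310 rpm. Controls injected LPS into buffer. KD was obtained from fitting the binding isotherm.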

Assay [16] has as its system Mus musculus. The experiment in a line: Protection of LPS-induced lethality in mice sensitized by D-galactosamine was determined after 200 ug administered ip at -4 hour and activity expressed as dead/total (1/5). Type of assay: functional.
Assay [17] relates to Mus musculus. Put plainly: Protection of LPS-induced lethality in mice was determined after administration of 50 ug and activity expressed as dead/total (2/5). Type of assay: functional.
Assay [18] has as its system Mus musculus. The experiment in a line: Protection of LPS-induced lethality in mice was determined after administration of 200 ug and activity expressed as dead/total (0/5). Type of assay: functional.
The test system of assay [19] is Mus musculus. The experiment in a line: Protection of LPS-induced lethality in mice sensitized by D-galactosamine was determined after 200 ug administered ip at 2 hour and activity expressed as dead/total (4/5). It is filed as functional.
Assay [20] relates to Mus musculus. Put plainly: Protection of LPS-induced lethality in mice sensitized by D-galactosamine was determined after 200 ug administered ip at 1 hour and activity expressed as dead/total (5/5). Type of assay: functional.
Assay [21] has as its system Mus musculus. Put plainly: Protection of LPS-induced lethality in mice sensitized by D-galactosamine was determined after 200 ug administered ip at 0 hour and activity expressed as dead/total (0/5). Type of assay: functional.

These results are taken from ChEMBL document CHEMBL1145213, “Lipopolysaccharide sequestrants: structural correlates of activity and toxicity in novel acylhomospermines” (J Med Chem, 2005).

In general, IC50 refers to the concentration at which inhibition is half-maximal. Low values mean higher potency, high ones lower potency. `CCCCCCCCCCCCCCCCCCC(=O)NCCCNCCCNCCCCNCCCNCCCNC(=O)CCCCCCCCCCCCCCCCCC`: the IC50 turned out to be 120 µM in the assay filed under Homo sapiens and 13.9 µM in [1]. Moreover, the ED50 in the assay with Lipopolysaccharide (LPS) [2] was determined as 66.7 µM.
The matching figures for `CCCCCCCCCCCCCCCCC(=O)NCCCNCCCNCCCCNCCCNCCCNC(=O)CCCCCCCCCCCCCCCC`: 37.1 µM, 14.2 µM and 52.5 µM.
POLYMYXIN B: the ED50 in the assay on Lipopolysaccharide (LPS) [2] turned out to be 1.2 µM.
In the assay with Lipopolysaccharide (LPS) [3], `NCCCNCCCCNCCCN` had an ED50 below 2 µM.
On the same count and under the same terms, to `CCCCCCCCCC(=O)NCCCN(CCCN(CCCCN(CCCNC(=O)OC(C)(C)C)C(=O)OC(C)(C)C)C(=O)OC(C)(C)C)C(=O)OC(C)(C)C` belongs below 2 µM.
As to `CCCCCCCCCC(=O)NCCCNCCCNCCCCNCCCNCCCNC(=O)CCCCCCCCC`, the concentration for half-maximal inhibition (IC50) in the assay listed under Homo sapiens worked out at 10 µM; in [1], 1.47 µM. Also, in the assay on Lipopolysaccharide (LPS) [2], the ED50 came out at 0.76 µM.
`CC(=O)NCCCN(CCCN(CCCCN(CCCNC(=O)OC(C)(C)C)C(=O)OC(C)(C)C)C(=O)OC(C)(C)C)C(=O)OC(C)(C)C` had an ED50 in the assay with Lipopolysaccharide (LPS) [3] below 2 µM.
For `CCCCCCCCCCCCCCC(=O)NCCCNCCCNCCCCNCCCNCCCNC(=O)CCCCCCCCCCCCCC`, the IC50 in the assay listed under Homo sapiens amounted to 63.1 µM; in assay [1], 10.1 µM. The ED50 in the assay on Lipopolysaccharide (LPS) [2] was determined as 8.67 µM.
Taken in the same sequence, the figures for `CCCCCCCCCCCCCCCCCCC(=O)NCCCNCCCNCCCCNCCCN` were 2.31 µM, 4.35 µM and 2.44 µM.
The compound `CCCCCCCCC(=O)NCCCN(CCCN(CCCCN(CCCNC(=O)OC(C)(C)C)C(=O)OC(C)(C)C)C(=O)OC(C)(C)C)C(=O)OC(C)(C)C` displayed an ED50 in the assay on Lipopolysaccharide (LPS) [3] below 2 µM.
As to `CCCCCCCCCC(=O)NCCCNCCCNCCCCNCCCN`, the figures for the 50% inhibitory concentration (IC50) (in the assay filed under Homo sapiens; in [1]) were 16.5 µM and 23.5 µM, respectively. Besides, in the assay with Lipopolysaccharide (LPS) [2], the ED50 was 1.08 µM.
For `CCCCCCCCCCCCCCC(=O)NCCCN(CCCN(CCCCN(CCCNC(=O)OC(C)(C)C)C(=O)OC(C)(C)C)C(=O)OC(C)(C)C)C(=O)OC(C)(C)C`, the ED50 with Lipopolysaccharide (LPS) [3] was below 2 µM.
`CCCCCCCCCCCC(=O)NCCCNCCCNCCCCNCCCNCCCNC(=O)CCCCCCCCCCC`: the Dead was 2 with Mus musculus [4]; 4 with Mus musculus [5]; 5 in the assay on Mus musculus [6]; 4 in the assay on Mus musculus [7]; 1 in the assay with Mus musculus [8]. The results for the half-inhibitory concentration (IC50) (in the assay listed under Homo sapiens; in [1]) were 9.19 µM and 1.44 µM, respectively. Besides, in the assay on Lipopolysaccharide (LPS) [2], the ED50 is 6.87 µM.
With `CCCCCCCCC(=O)NCCCNCCCNCCCCNCCCNCCCNC(=O)CCCCCCCC`, the 50% inhibitory concentration (IC50) came out at 4.88 µM in the assay filed under Homo sapiens and 2.05 µM in assay [1]. Further, the Dead in the assay with Mus musculus [6] came to 5; in the assay with Mus musculus [9], 5; in the assay with Mus musculus [10], 5; with Mus musculus [11], 4; with Mus musculus [8], 1. In addition, the ED50 in the assay on Lipopolysaccharide (LPS) [2] was 0.33 µM.
In the case of `CCCCCCCCCCCCCCCCC(=O)NCCCN(CCCN(CCCCN(CCCNC(=O)OC(C)(C)C)C(=O)OC(C)(C)C)C(=O)OC(C)(C)C)C(=O)OC(C)(C)C`, in the assay on Lipopolysaccharide (LPS) [3], the ED50 is below 2 µM.
As to `CCCCCCCCC(=O)NCCCNCCCNCCCCNCCCN`, the IC50 in the assay listed under Homo sapiens amounted to 31.1 µM; in [1], 52.5 µM. This compound also displayed an ED50 with Lipopolysaccharide (LPS) [2] of 0.92 µM.
Regarding `CCCCCCCCCCCCCCCCCCC(=O)NCCCN(CCCN(CCCCN(CCCNC(=O)OC(C)(C)C)C(=O)OC(C)(C)C)C(=O)OC(C)(C)C)C(=O)OC(C)(C)C`, the ED50 in the assay on Lipopolysaccharide (LPS) [3] was below 2 µM.
Still for that read-out and setting: the same measure for `CC(C)(C)OC(=O)NCCCN(CCCCN(CCCN(CCCN)C(=O)OC(C)(C)C)C(=O)OC(C)(C)C)C(=O)OC(C)(C)C`: below 2 µM.
In the case of `CC(=O)NCCCNCCCNCCCCNCCCN`, the values for the IC50 (in the assay filed under Homo sapiens; in assay [1]) were 36.6 µM and 171 µM, respectively. The compound further returned an ED50 in the assay with Lipopolysaccharide (LPS) [2] of 107 µM.
`CCCCCCCCCCCCCCC(=O)NCCCNCCCNCCCCNCCCN`: the figures for the concentration for half-maximal inhibition (IC50) (in the assay filed under Homo sapiens; in [1]) were 2.27 µM and 3.69 µM, respectively. In the assay with Lipopolysaccharide (LPS) [2], this compound came in with an ED50 of 1.35 µM.
For orientation: Kd means the concentration at which binding is half-saturated. Higher therefore signals weaker binding. As for `CCCCCCCCCCCCCCCCC(=O)NCCCNCCCNCCCCNCCCN`, the Dead is given as 1 in the assay on Mus musculus [12]; 5 with Mus musculus [6]; 0 in the assay with Mus musculus [13]; 5 with Mus musculus [9]; 0 in the assay with Mus musculus [14]; 1 with Mus musculus [16]. Further, the Dead in the assay on Mus musculus [17] is given as 2; in the assay on Mus musculus [18], 0; in the assay on Mus musculus [19], 4; in the assay on Mus musculus [20], 5; in the assay on Mus musculus [21], 0. Also, the concentration for half-maximal inhibition (IC50) in the assay listed under Homo sapiens amounted to 1.91 µM; in assay [1] it was 4.22 µM. Binding on Lipopolysaccharide (LPS) [15] was characterised by a dissociation constant (Kd) of 1.21 µM. The compound further gave an ED50 with Lipopolysaccharide (LPS) [2] of 1.37 µM.
